What was measured:
Type in all cases: functional
[1] = system: KM12; test: Growth inhibition of human KM12 cells at 10^-5 M after 48 hrs by Sulforhodamine B assay relative to control; conditions: KM12, 48 h, read-out: GI
How it was run: (§1)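 Single-dose screen at 10⁻⁵ M. Cells are preincubated 24 h at 37 °C in 5% CO2, then exposed to the compound, diluted from a DMSO stock into medium with gentamicin, for 48 h. Adherent cells are fixed with cold TCA (final 10%) and suspension cells with TCA (final 16%). Cells are stained with 0.4% SRB in 1% acetic acid and bound dye is read at 515 nm. Percent growth inhibition is taken against control wells and time-zero plates.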

[2] = system: COLO 205; test: Growth inhibition of human COLO205 cells at 10^-5 M after 48 hrs by Sulforhodamine B assay relative to control; conditions: COLO 205, 48 h, read-out: GI; how it was run: as §1
[3] = system: NCI-H460; test: Growth inhibition of human NCI-H460 cells at 10^-5 M after 48 hrs by Sulforhodamine B assay relative to control; conditions: NCI-H460, 48 h, read-out: GI
How it was run: (§2)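 Single-dose primary screen at 10⁻⁵ M across 49 lines. Cells were plated 24 h beforehand, with a TCA-fixed time-zero plate, then exposed 48 h at 37 °C, 5% CO2. Cells were fixed with cold TCA, stained with SRB and read at 515 nm. Percent growth was calculated against time-zero and untreated-control absorbances.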

[4] = system: NCI-H322M; test: Growth inhibition of human NCI-H322M cells at 10^-5 M after 48 hrs by Sulforhodamine B assay relative to control; conditions: read-out: GI; how it was run: as §2
[5] = system: MDA-MB-468; test: Growth inhibition of human MDA-MB-468 cells at 10^-5 M after 48 hrs by Sulforhodamine B assay relative to control; conditions: MDA-MB-468, 48 h, read-out: GI; how it was run: as §2
[6] = system: BT-549; test: Growth inhibition of human BT549 cells at 10^-5 M after 48 hrs by Sulforhodamine B assay relative to control; conditions: BT-549, 48 h, read-out: GI; how it was run: as §1
[7] = system: MDA-MB-231; test: Growth inhibition of human MDA-MB-231 cells at 10^-5 M after 48 hrs by Sulforhodamine B assay relative to control; conditions: MDA-MB-231, 48 h, read-out: GI; how it was run: as §1
[8] = system: MCF7; test: Growth inhibition of human MCF7 cells at 10^-5 M after 48 hrs by Sulforhodamine B assay relative to control; conditions: MCF7, 48 h, read-out: GI; how it was run: as §1
[9] = system: ACHN; test: Growth inhibition of human ACHN cells at 10^-5 M after 48 hrs by Sulforhodamine B assay relative to control; conditions: read-out: GI; how it was run: as §1
[10] = system: SK-OV-3; test: Growth inhibition of human SKOV3 cells at 10^-5 M after 48 hrs by Sulforhodamine B assay relative to control; conditions: SK-OV-3, 48 h, read-out: GI; how it was run: as §2
[11] = Growth inhibition of human NCI-ADR-RES cells at 10^-5 M after 48 hrs by Sulforhodamine B assay relative to control; conditions: read-out: GI; how it was run: as §2
[12] = system: OVCAR-5; test: Growth inhibition of human OVCAR5 cells at 10^-5 M after 48 hrs by Sulforhodamine B assay relative to control; conditions: OVCAR-5, 48 h, read-out: GI; how it was run: as §2
[13] = system: UACC-62; test: Growth inhibition of human UACC62 cells at 10^-5 M after 48 hrs by Sulforhodamine B assay relative to control; conditions: UACC-62, 48 h, read-out: GI
How it was run: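 Single-dose stage: compound tested at 10⁻⁵ M in the 49-cell-line panel. Cells grew 24 h at 37 °C, 5% CO₂ before drug addition. Drug stock was in DMSO at 400-fold, diluted in medium with gentamicin. After 48 h exposure, adherent cells were fixed with cold TCA (10% final) and stained with 0.4% SRB in 1% acetic acid. Dye was solubilized in 10 mM Tris, read at 515 nm. Growth percentage was taken relative to untreated control and time-zero plates.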

[14] = system: MDA-MB-435; test: Growth inhibition of human MDA-MB-435 cells at 10^-5 M after 48 hrs by Sulforhodamine B assay relative to control; conditions: MDA-MB-435, 48 h, read-out: GI; how it was run: as §1

Compound `COc1ccc(N2CCN(c3nc(-c4ccncc4)nc4sc5c(c34)CCCCCC5)CC2)cc1` has an inhibition of growth at 10 µM [1] of 22.4%, an inhibition of growth at 10 µM [2] of 5.76% and an inhibition of growth at 10 µM [3] of 5.35%. For the same compound, the inhibition of growth at 10 µM [4] was -7.78%, the inhibition of growth at 10 µM [5] was 0.83% and the inhibition of growth at 10 µM [6] was -17.1%. The inhibition of growth at 10 µM [7] was 12.1%, the inhibition of growth at 10 µM [8] was 18.1% and the inhibition of growth at 10 µM [9] was 19.9%. The inhibition of growth at 10 µM [10] was 0.84%, the inhibition of growth at 10 µM [11] was 9.28% and the inhibition of growth at 10 µM [12] was 2.26%. It also gave an inhibition of growth at 10 µM [13] of 36.9% and an inhibition of growth at 10 µM [14] of 4.86%.

`c1ccc(N2CCN(c3nc(-c4ccncc4)nc4sc5c(c34)CCCCCC5)CC2)cc1` gave an inhibition of growth at 10 µM [1] of 4.95%, an inhibition of growth at 10 µM [2] of -1.65% and an inhibition of growth at 10 µM [3] of -6.17%. The inhibition of growth at 10 µM [4] was -2.96%, the inhibition of growth at 10 µM [5] was 3.79% and the inhibition of growth at 10 µM [6] was -14.1%. For the same compound, the inhibition of growth at 10 µM [7] was 2.4%, the inhibition of growth at 10 µM [8] was 2.49% and the inhibition of growth at 10 µM [9] was 7.05%. The inhibition of growth at 10 µM [10] was 1.97%, the inhibition of growth at 10 µM [11] was 5.34% and the inhibition of growth at 10 µM [12] was 1.59%. For the same compound, the inhibition of growth at 10 µM [13] was 5.59% and the inhibition of growth at 10 µM [14] was 2.52%.

With `c1ccc(N2CCN(c3nc(-c4ccccn4)nc4sc5c(c34)CCCCCC5)CC2)cc1` the inhibition of growth at 10 µM [1] was 55%, the inhibition of growth at 10 µM [2] was 26.3% and the inhibition of growth at 10 µM [3] was 46%. The inhibition of growth at 10 µM [4] was 17.7%, the inhibition of growth at 10 µM [5] was 30.1% and the inhibition of growth at 10 µM [6] was 2.77%. The inhibition of growth at 10 µM [7] was 22.4%, the inhibition of growth at 10 µM [8] was 89.2% and the inhibition of growth at 10 µM [9] was 56.1%. It also gave an inhibition of growth at 10 µM [10] of 12.6%, an inhibition of growth at 10 µM [11] of 57.5% and an inhibition of growth at 10 µM [12] of 36.8%. It also gave an inhibition of growth at 10 µM [13] of 41.2% and an inhibition of growth at 10 µM [14] of 34.2%.

Work on `c1cc(-c2nc(N3CCOCC3)c3c4c(sc3n2)CCCCCC4)ccn1` yielded an inhibition of growth at 10 µM [1] of 19.6%, an inhibition of growth at 10 µM [2] of -0.84% and an inhibition of growth at 10 µM [3] of 8.02%. The inhibition of growth at 10 µM [4] was -14.3%, the inhibition of growth at 10 µM [5] was 11.8% and the inhibition of growth at 10 µM [6] was -20.4%. For the same compound, the inhibition of growth at 10 µM [7] was 28.1%, the inhibition of growth at 10 µM [8] was 28.5% and the inhibition of growth at 10 µM [9] was 17.1%. For the same compound, the inhibition of growth at 10 µM [10] was 0.61%, the inhibition of growth at 10 µM [11] was 18.7% and the inhibition of growth at 10 µM [12] was -1.32%. It also gave an inhibition of growth at 10 µM [13] of 15.5% and an inhibition of growth at 10 µM [14] of 0.03%.

Work on `NNc1nc(-c2ccncc2)nc2sc3c(c12)CCCCCC3` yielded an inhibition of growth at 10 µM [1] of -0.57%, an inhibition of growth at 10 µM [2] of 2.31% and an inhibition of growth at 10 µM [3] of -4.36%. For the same compound, the inhibition of growth at 10 µM [4] was 3.42%, the inhibition of growth at 10 µM [5] was 20.1% and the inhibition of growth at 10 µM [6] was 1.1%. For the same compound, the inhibition of growth at 10 µM [7] was 1.46%, the inhibition of growth at 10 µM [8] was 5.87% and the inhibition of growth at 10 µM [9] was 8.69%. It also gave an inhibition of growth at 10 µM [10] of 9.44%, an inhibition of growth at 10 µM [11] of 2.44% and an inhibition of growth at 10 µM [12] of -0.54%. It also gave an inhibition of growth at 10 µM [13] of 10.8% and an inhibition of growth at 10 µM [14] of 1.01%.

For `Clc1nc(-c2ccncc2)nc2sc3c(c12)CCCCCC3`, the inhibition of growth at 10 µM [1] was 0.47%, the inhibition of growth at 10 µM [2] was -16.6% and the inhibition of growth at 10 µM [3] was -2.59%. For the same compound, the inhibition of growth at 10 µM [4] was 3.46%, the inhibition of growth at 10 µM [5] was 39.6% and the inhibition of growth at 10 µM [6] was -2.76%. For the same compound, the inhibition of growth at 10 µM [7] was -6.99%, the inhibition of growth at 10 µM [8] was 3.18% and the inhibition of growth at 10 µM [9] was -0.47%. For the same compound, the inhibition of growth at 10 µM [10] was -7.46%, the inhibition of growth at 10 µM [11] was -6.46% and the inhibition of growth at 10 µM [12] was -5.24%. For the same compound, the inhibition of growth at 10 µM [13] was 6.14% and the inhibition of growth at 10 µM [14] was 3.14%.

`Clc1nc(-c2ccccn2)nc2sc3c(c12)CCCCCC3` showed an inhibition of growth at 10 µM [1] of 8.45%, an inhibition of growth at 10 µM [2] of -14.6% and an inhibition of growth at 10 µM [3] of 9.1%. The inhibition of growth at 10 µM [4] was 15.5%, the inhibition of growth at 10 µM [5] was 184% and the inhibition of growth at 10 µM [6] was 14.9%. The inhibition of growth at 10 µM [7] was -16.9%, the inhibition of growth at 10 µM [8] was 46% and the inhibition of growth at 10 µM [9] was 120%. The inhibition of growth at 10 µM [10] was -5.16%, the inhibition of growth at 10 µM [11] was 10.7% and the inhibition of growth at 10 µM [12] was -7.94%. It also gave an inhibition of growth at 10 µM [13] of 4.04% and an inhibition of growth at 10 µM [14] of 8.64%.

From ChEMBL document CHEMBL2375304, “Synthesis and anticancer activity of novel 2-pyridyl hexahyrocyclooctathieno[2,3-d]pyrimidine derivatives” (2013)
